In brackets after ≈: the same amount, converted by molar mass.
Experiments:
Plasmodium falciparum [1] = assay: Resistance index, ratio of IC50 for chloroquine-resistant synchronized trophozoite stage of Plasmodium falciparum Dd2 to IC50 for chloroquine-sensitive synchronized trophozoite stage of Plasmodium falciparum NF54; assay type: functional
[2] = Kinetic solubility of compound in simulating fasting state biorelevant media at pH 6.5 after 2 hrs by shake flask method; assay type: physicochemical; settings: fasted-state simulating biorelevant medium, read-out: Kinetic_solubility
[3] = n-Octanol-buffer distribution coefficient, log D of the compound at pH 5 incubated for 4 hrs by UV-vis based shake flask method; assay type: physicochemical
[4] = n-Octanol-buffer distribution coefficient, log D of the compound at pH 7.4 […] by HPLC based shake flask method; assay type: physicochemical
Plasmodium falciparum [5] = assay: Antiplasmodial activity against chloroquine-sensitive synchronized trophozoite stage of Plasmodium falciparum NF54 after 48 hrs by NBT dye based LDH assay; assay type: functional; settings: NF54, 48 h
Plasmodium falciparum [6] = assay: Antiplasmodial activity against chloroquine-resistant synchronized trophozoite stage of Plasmodium falciparum Dd2 after 48 hrs by NBT dye based LDH assay; assay type: functional; settings: Dd2, 48 h
Plasmodium falciparum [7] = assay: Antiplasmodial activity against chloroquine-resistant synchronized trophozoite stage of Plasmodium falciparum 7G8 after 48 hrs by NBT dye based LDH assay; assay type: functional; settings: 7G8, 48 h
CHO = assay: Cytotoxicity against CHO cells by MTT assay; assay type: cell-based; settings: Cricetulus griseus
In short: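 MTT assay on CHO cells. DMSO stock diluted in complete medium; 10-fold serial dilutions, 6 concentrations from 100 to 0.001 μg/mL; emetine reference; triplicate on each occasion. IC50 from non-linear fit of full dose-response curves.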

Plasmodium falciparum [8] = assay: Resistance index, ratio of IC50 for chloroquine-resistant synchronized trophozoite stage of Plasmodium falciparum 7G8 to IC50 for chloroquine-sensitive synchronized trophozoite stage of Plasmodium falciparum NF54; assay type: functional
[9] = Selectivity index, ratio of IC50 for CHO cells to IC50 for chloroquine-sensitive synchronized trophozoite stage of Plasmodium falciparum NF54; assay type: toxicity; settings: hamster; read-out: Ratio IC50
Plasmodium berghei = assay: Antimalarial activity against chloroquine-sensitive Plasmodium berghei ANKA infected in C57BL/6 mouse assessed as supression of parasitemia at 30 mg/kg, po administered for 4 consecutive days starting at 2 hrs post infection by peter's test relative to control; assay type: functional
In short: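 P. berghei ANKA passaged in C57BL/6 donor; test mice infected ip with 200 μL of 1 × 10⁷ parasitized erythrocytes in PBS. Oral dosing 30 mg/kg at 2 h post-infection, then daily D0–D3; PBS-dosed controls. Parasitemia read on D4 from Giemsa-stained, methanol-fixed tail thin films; suppression relative to control.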

[10] = Half life in BALB/c mouse liver microsomes at 1 uM in presence of NADPH by LC-MS/MS analysis; assay type: ADME, microsome
In short: (§1)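 Compound at 1 μM with 0.35 mg/ml male BALB/c mouse liver microsomes, 1 mM NADPH, 100 mM phosphate pH 7.4, 37 °C, 30 min; triplicate. Stopped by ice-cold acetonitrile with carbamazepine internal standard; parent loss by LC-MS/MS (ESI positive, MRM) as % remaining; scan data screened for putative metabolite fragments.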

[11] = Intrinsic clearance in BALB/c mouse liver microsomes at 1 uM in presence of NADPH by LC-MS/MS analysis; assay type: ADME, microsome; settings: read-out: CLH; in short: as §1
[12] = Metabolic stability in BALB/c mouse liver microsomes assessed as parent compound remaining at 1 uM after 30 mins in presence of NADPH by LC-MS/MS analysis; assay type: ADME, microsome; settings: read-out: Stability; in short: as §1
Plasmodium falciparum [13] = assay: Increase in hemoglobin levels in chloroquine-sensitive synchronized ring stage of Plasmodium falciparum NF54 after 32 hrs by flow cytometric analysis; assay type: functional
In short: (§2)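 Sorbitol-synchronized (5%) ring-stage cultures exposed to compound at multiples of IC50 for 32 h; trophozoites freed with 0.05% saponin, PBS-washed, counted by hemocytometer and flow cytometry. Hypotonic lysis/sonication, then sequential SDS/pyridine fractionation into hemoglobin, free heme and hemozoin (SDS/NaOH) fractions; each measured by UV-vis as Fe(III) heme-pyridine complex.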

Plasmodium falciparum [14] = assay: Increase in free heme levels in chloroquine-sensitive synchronized ring stage of Plasmodium falciparum NF54 after 32 hrs by flow cytometric analysis; assay type: functional; in short: as §2
Plasmodium falciparum [15] = assay: Decrease in hemozoine formation in chloroquine-sensitive synchronized ring stage of Plasmodium falciparum NF54 after 32 hrs by flow cytometric analysis; assay type: functional; in short: as §2
[16] = Inhibition of beta hematin formation by detergent based assay
In short: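 β-hematin formation from hematin in 1 M acetate buffer pH 4.9 with NP40 detergent, compound serially diluted from 20 mM DMSO stock; ~5 h at 37 °C. Free heme complexed with pyridine/acetone/HEPES pH 7.4 solution, absorbance at 405 nm; IC50 from dose-response curves.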

Liver [17] = assay: Drug metabolism in BALB/c mouse liver microsomes assessed as N-dealkylation on tertiary amine at 1 uM in presence of NADPH by mass spectrometric analysis; assay type: ADME, microsome; in short: as §1
Liver [18] = assay: Drug metabolism in BALB/c mouse liver microsomes assessed as oxidation of quinoline core or pyridyl ring at 1 uM in presence of NADPH by mass spectrometric analysis; assay type: ADME, microsome; in short: as §1
Liver [19] = assay: Drug metabolism in BALB/c mouse liver microsomes assessed as N-dealkylation with oxidative deamination at 1 uM in presence of NADPH by mass spectrometric analysis; assay type: ADME, microsome; in short: as §1
Liver [20] = assay: Drug metabolism in BALB/c mouse liver microsomes assessed as aldehyde reduction at 1 uM in presence of NADPH by mass spectrometric analysis; assay type: ADME, microsome; in short: as §1
Liver [21] = assay: Drug metabolism in BALB/c mouse liver microsomes assessed as oxidation of aldehyde to carboxylic acid at 1 uM in presence of NADPH by mass spectrometric analysis; assay type: ADME, microsome; in short: as §1
[22] = molecular target: Voltage-gated inwardly rectifying potassium channel KCNH2 (Homo sapiens, UniProt Q12809); assay: Inhibition of human ERG expressed in CHO cells by automated patch clamp method; assay type: cell-based
Voltage-gated inwardly rectifying potassium channel KCNH2, sequence (Q12809 whole entry): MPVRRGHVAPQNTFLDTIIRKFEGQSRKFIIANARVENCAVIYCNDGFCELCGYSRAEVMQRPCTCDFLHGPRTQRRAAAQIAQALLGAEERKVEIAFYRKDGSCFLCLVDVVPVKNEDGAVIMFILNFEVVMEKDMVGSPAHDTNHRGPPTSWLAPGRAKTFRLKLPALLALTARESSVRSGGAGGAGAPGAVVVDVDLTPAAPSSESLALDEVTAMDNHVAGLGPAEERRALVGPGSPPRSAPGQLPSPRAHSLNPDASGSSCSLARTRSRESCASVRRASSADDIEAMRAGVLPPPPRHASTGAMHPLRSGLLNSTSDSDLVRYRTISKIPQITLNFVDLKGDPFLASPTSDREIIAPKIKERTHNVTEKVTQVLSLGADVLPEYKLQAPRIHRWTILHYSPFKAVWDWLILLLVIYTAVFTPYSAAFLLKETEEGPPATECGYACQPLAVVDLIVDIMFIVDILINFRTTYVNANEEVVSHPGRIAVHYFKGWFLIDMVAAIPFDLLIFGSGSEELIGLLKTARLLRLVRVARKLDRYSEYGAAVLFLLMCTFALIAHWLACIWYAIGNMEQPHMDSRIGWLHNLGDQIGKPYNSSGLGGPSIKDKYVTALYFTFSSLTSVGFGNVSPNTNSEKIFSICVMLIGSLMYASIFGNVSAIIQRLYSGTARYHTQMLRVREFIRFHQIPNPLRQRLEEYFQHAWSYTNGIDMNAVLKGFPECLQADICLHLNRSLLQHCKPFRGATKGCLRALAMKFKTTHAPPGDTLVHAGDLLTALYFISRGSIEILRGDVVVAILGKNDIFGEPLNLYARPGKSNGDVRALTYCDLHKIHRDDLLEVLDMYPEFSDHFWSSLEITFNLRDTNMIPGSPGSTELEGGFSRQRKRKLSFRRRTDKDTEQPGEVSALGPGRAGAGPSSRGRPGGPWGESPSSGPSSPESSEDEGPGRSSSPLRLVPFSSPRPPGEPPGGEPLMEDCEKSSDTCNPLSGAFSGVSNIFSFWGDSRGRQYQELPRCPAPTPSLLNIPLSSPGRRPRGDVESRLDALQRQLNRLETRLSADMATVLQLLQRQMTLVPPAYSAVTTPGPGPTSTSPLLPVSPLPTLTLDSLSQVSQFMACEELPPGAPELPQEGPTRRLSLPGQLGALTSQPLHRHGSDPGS

Row | Compound | Ratio IC50 (Plasmodium falciparum [1]) | solubility kinetic at 2 h [2] [µM] | logD at 4 h [3] | logD [4] | IC50 (Plasmodium falciparum [5]) [nM] | IC50 (Plasmodium falciparum [6]) [nM] | IC50 (Plasmodium falciparum [7]) [nM] | IC50 (CHO) [nM] | Ratio IC50 (Plasmodium falciparum [8]) | selectivity ratio [9] | Activity (Plasmodium berghei) [%] | half-life at 1 µM [10] [min] | CLint scaled at 1 µM [11] [mL/min/kg] | remaining at 0.5 h, 1 µM [12] [%] | Activity (Plasmodium falciparum [13]) | Activity (Plasmodium falciparum [14]) | Activity (Plasmodium falciparum [15]) | IC50 [16] [nM] | Drug metabolism (Liver [17]) | Drug metabolism (Liver [18]) | other results
1 | CN(Cc1ccccn1)Cc1ccccc1CNc1ccnc2cc(Cl)ccc12 | 2.5 | 165 (≈ 66.4 µg/mL) | 0.9 | 3.79 | 54.4 | 137 | 184 | 40200 | 3.4 | 740 | 82.4 | 5.49 | 1220 | 2.32 | Dose-dependent effect | Dose-dependent effect | Dose-dependent effect | 17900 | Metabolite_Detected | Metabolite_Detected | Drug metabolism (Liver [19]): Metabolite_Detected; Drug metabolism (Liver [20]): Metabolite_Detected; Drug metabolism (Liver [21]): Metabolite_Detected; IC50 [22]: 870 nM
2 | CN(Cc1ccccc1)Cc1cccc(CNc2ccnc3cc(Cl)ccc23)c1.Cl | 3.1 | 51.8 | 1.33 | 3.56 | 14.4 | 44.5 | 69.6 | 9500 | 4.8 | 660 | 97.5 | 6.15 | 1110 | 3.57 | – | – | – | 13400 | Metabolite_Detected | Metabolite_Detected | Drug metabolism (Liver [19]): Metabolite_Detected; Drug metabolism (Liver [20]): Metabolite_Detected; Drug metabolism (Liver [21]): Metabolite_Detected
3 | CN(Cc1ccccc1)Cc1cccc(CNc2ccnc3cc(Cl)ccc23)c1 [listing 1 of 2 here] | – | – | – | – | – | – | – | – | – | – | – | – | – | – | Dose-dependent effect | Dose-dependent effect | Dose-dependent effect | – | – | – | –
4 | CCN(CC)CCCC(C)Nc1ccnc2cc(Cl)ccc12 (centres undefined) [CHLOROQUINE PHOSPHATE] | – | – | – | – | – | – | – | – | – | – | – | – | – | – | – | – | – | 26100 | – | – | –
5 | CN(Cc1ccc(CNc2ccnc3cc(C#N)ccc23)cc1)Cc1ccccn1 | 1.9 | 144 (≈ 56.5 µg/mL) | 1 | 2.84 | 76.4 | 146 | 134 | 11200 | 1.8 | 146 | 98 | 6.22 | 1100 | 3.63 | Dose-dependent effect | Dose-dependent effect | Dose-dependent effect | 24800 | Metabolite_Detected | Metabolite_Detected | Drug metabolism (Liver [19]): Metabolite_Detected; Drug metabolism (Liver [20]): Metabolite_Detected; Drug metabolism (Liver [21]): Metabolite_Detected
6 | CN(Cc1ccccc1)Cc1cccc(CNc2ccnc3cc(Cl)ccc23)c1 [listing 2 of 2 here] | – | – | – | – | – | – | – | – | – | – | 99.9 | – | – | – | – | – | – | – | – | – | –
7 | Cc1ncc2n1-c1ccc(Cl)cc1C(c1ccccc1F)=NC2 [MIDAZOLAM] | – | – | – | – | – | – | – | – | – | – | – | 4.74 | 1420 | 1.33 | – | – | – | – | – | – | –
8 | CCN(CC)CCCC(C)Nc1ccnc2cc(Cl)ccc12 (centres undefined) | – | – | – | – | – | – | – | – | – | – | – | – | – | – | Dose-dependent effect | Dose-dependent effect | Dose-dependent effect | – | – | – | –
9 | COC(=O)[C@H]1[C@H]2C[C@@H]3c4[nH]c5cc(OC)ccc5c4CCN3C[C@H]2C[C@@H](OC(=O)c2cc(OC)c(OC)c(OC)c2)[C@@H]1OC [RESERPINE] | – | < 5 | – | – | – | – | – | – | – | – | – | – | – | – | – | – | – | – | – | – | –
10 | CN(Cc1ccccn1)Cc1ccccc1CNc1ccnc2cc(C#N)ccc12 | 1.3 | 172 (≈ 67.8 µg/mL) | 0.81 | 3.8 | 127 | 162 | 307 | 27600 | 2.4 | 218 | 47.1 | 5.35 | 1250 | 2.08 | Dose-dependent effect | Dose-dependent effect | Dose-dependent effect | 16600 | Metabolite_Detected | Metabolite_Detected | Drug metabolism (Liver [19]): Metabolite_Detected; Drug metabolism (Liver [20]): Metabolite_Detected; Drug metabolism (Liver [21]): Metabolite_Detected
11 | C[C@H]1[C@H](OC(=O)CCC(=O)O)O[C@@H]2O[C@@]3(C)CC[C@H]4[C@H](C)CC[C@@H]1[C@@]24OO3 [ARTESUNATE] | 2.6 | – | – | – | 5.6 | 14.3 | 7.7 | – | 1.4 | – | – | – | – | – | – | – | – | – | – | – | –
12 | CN(Cc1ccc(CNc2ccnc3cc(Cl)ccc23)cc1)Cc1ccccn1 | 3.9 | 197 (≈ 79.2 µg/mL) | 0.84 | 2.85 | 38.5 | 151 | 114 | 15700 | 3 | 408 | 91.4 | 5.35 | 1250 | 2.08 | Dose-dependent effect | Dose-dependent effect | Dose-dependent effect | 17200 | Metabolite_Detected | Metabolite_Detected | Drug metabolism (Liver [19]): Metabolite_Detected; Drug metabolism (Liver [20]): Metabolite_Detected; Drug metabolism (Liver [21]): Metabolite_Detected
13 | CCN(CC)CCCC(C)Nc1ccnc2cc(Cl)ccc12 (centres undefined) [CHLOROQUINE] | – | – | – | – | – | – | – | – | – | – | 91.2 | – | – | – | – | – | – | – | – | – | –
14 | CN(Cc1cccc(CNc2ccnc3cc(Cl)ccc23)c1)Cc1ccccn1 | 4.1 | 59.8 (≈ 24.1 µg/mL) | 0.82 | 2.47 | 30.1 | 124 | 83.8 | 8300 | 2.8 | 275 | 97.8 | 5.89 | 1140 | 2.96 | Dose-dependent effect | Dose-dependent effect | Dose-dependent effect | 20800 | Metabolite_Detected | Metabolite_Detected | Drug metabolism (Liver [19]): Metabolite_Detected; Drug metabolism (Liver [20]): Metabolite_Detected; Drug metabolism (Liver [21]): Metabolite_Detected

Reference: ChEMBL document CHEMBL4024765 (J Med Chem, 2017)
